We go through 17 compounds from ChEMBL document CHEMBL4041475, “Novel 2-arylazoimidazole derivatives as inhibitors of Trypanosoma cruzi proliferation: Synthesis and evaluation of their biological activity” (Eur J Med Chem, 2017).

The test system of series [1] is Trypanosoma cruzi. Nature of the series: Trypanocidal activity against Trypanosoma cruzi TCC epimastigotes at 1 to 15 uM supplemented with fresh medium containing compound every 9 to 10 days by haemocytometric method. Type of series: functional. Summed up: (§1)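 TCC strain epimastigotes grown at 28 °C in Diamond medium with haemin and 10% FBS. Seeded at 10×10⁶/mL in duplicate with 1, 5, 10 or 15 μM compound, alongside untreated cultures. Counted daily in a haemocytometer. Every ~9–10 days, re-diluted to 5×10⁶/mL in fresh compound-containing medium to start a new round.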

Series [2] has as its system Trypanosoma cruzi. Nature of the series: Trypanocidal activity against Trypanosoma cruzi TCC epimastigotes assessed as parasite duplication time at 15 uM measured after 9 to 10 days (reference value: 2 day). It is filed as functional. Summed up: as §1
Series [3] concerns Trypanosoma cruzi. Nature of the series: Trypanocidal activity against Trypanosoma cruzi TCC epimastigotes assessed as effect on parasite viability at 1 to 15 uM supplemented with fresh medium containing compound every 9 to 10 days measured on third week by maximal parasite density. Type of series: functional. Summed up:
as §1

For series [4], the system named is Trypanosoma cruzi. Nature of the series: Trypanocidal activity against Trypanosoma cruzi TCC epimastigotes assessed as effect on parasite motility at 1 to 15 uM supplemented with fresh medium containing compound every 9 to 10 days measured on third week. Type of series: functional. A digest of the protocol: as §1
Series [5] has as its system Trypanosoma cruzi. Nature of the series: Trypanocidal activity against Trypanosoma cruzi RA tripamastigote bloodstream forms infected in Balb/c mouse assessed as mouse survival at 100 mg/kg, po administered on day 9 post infection for 5 consecutive days measured daily during compound dosing up to 45 days post infection. Type of series: functional. A digest of the protocol:
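Male Balb/c mice (6–8 weeks, groups of six) were infected intraperitoneally with 100 bloodstream trypomastigotes harvested from CF1 mice. Oral dosing at 100 mg/kg/day for five consecutive days began once circulating parasites were confirmed microscopically, on day 9 p.i. Drugs were suspended in 0.1 M PBS (pH 7.2), prepared fresh daily; vehicle served as negative control. Mortality was recorded daily to 45 days p.i.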

Series [6] concerns Trypanosoma cruzi. Nature of the series: Trypanocidal activity against Trypanosoma cruzi TCC epimastigotes assessed as maximal parasite density at 1 to 15 uM supplemented with fresh medium containing compound every 9 to 10 days measured on third week by haemocytometric method. It is filed as functional. A digest of the protocol:
as §1

In series [7] the test system is Trypanosoma cruzi. Nature of the series: Trypanocidal activity against Trypanosoma cruzi TCC epimastigotes assessed as parasite duplication time at 1 to 15 uM supplemented with fresh medium containing compound every 9 to 10 days measured on third week. It is filed as functional. Summed up: as §1
Series [8] deals with Trypanosoma cruzi. Nature of the series: Trypanocidal activity against Trypanosoma cruzi TCC epimastigotes assessed as maximal parasite density at 15 uM measured after 9 to 10 days by haemocytometric method (reference value: 45 10^6/ml). Type of series: functional. A digest of the protocol:
as §1

The test system of series [9] is Trypanosoma cruzi. Nature of the series: Trypanocidal activity against Trypanosoma cruzi RA tripamastigote bloodstream forms infected in Balb/c mouse assessed as reduction in parasitaemia at 100 mg/kg, po administered on day 9 post infection for 5 consecutive days measured on day 35 post infection relative to control. Type of series: functional. Summed up:
(§2)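 Balb/c males, 6–8 weeks, groups of six, infected i.p. with 100 RA strain bloodstream trypomastigotes. Oral dosing for 5 consecutive days once parasites were circulating, in 0.1 M PBS pH 7.2, with vehicle as negative control. Tail-vein blood (5 μl) diluted 1:10 in NH₄Cl/Tris lysis buffer and counted in a haemocytometer every other day.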

Series [10] has as its system Trypanosoma cruzi. Nature of the series: Trypanocidal activity against Trypanosoma cruzi RA tripamastigote bloodstream forms infected in Balb/c mouse assessed as reduction in circulating parasite level in acute phase at 100 mg/kg, po administered on day 9 post infection for 5 consecutive days. Type of series: functional, organism-based. A digest of the protocol: as §2

Series [11] deals with Trypanosoma cruzi. Nature of the series: Trypanocidal activity against Trypanosoma cruzi RA tripamastigote bloodstream forms isolated from infected CF1 mouse blood after 24 hrs by haemocytometric method. Type of series: functional. A digest of the protocol:
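RA strain bloodstream trypomastigotes taken from CF1 mouse blood at parasitaemia peak (day 5 p.i.) and diluted in medium to 1.5×10⁶/ml. Exposed in duplicate to 125–1000 μM compound at 4 °C for 24 h. Viable parasites counted in a haemocytometer; % lysis computed against untreated control. IC50 obtained from log %L against log concentration.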

The nature of series [12]: Cytotoxicity against mouse RAW cells assessed as reduction in cell viability after 24 hrs by MTT assay. Type of series: cell-based. Summed up: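 RAW cells, 1x10⁵ per well, exposed to 125–1000 μM compound for 24 h at 37 °C, 5% CO₂; MTT added at 1.5 mg/mL final for 4 h, formazan dissolved in 1% SDS/0.01 M HCl, absorbance at 540 nm. CC50 obtained by linear regression of log OD against log concentration. Run in duplicate.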
For orientation: Tetrazolium dyes change colour on reduction, which living cells bring about.

Where [13] appears, read: in the assay text read “day 18 post infection relative” for “day 35 post infection relative”.

Active and inactive are the calls of the source. The rule behind the calls is not given here.

Turning to `O=C(Cn1ccnc1/N=N/c1ccc(C(F)(F)F)cc1)NC1CCCCC1`, the outcome with Trypanosoma cruzi [1] was inactive.

For `O=C(Cn1ccnc1/N=N/c1ccc(Cl)cc1)N1CCCC1`, in the series on Trypanosoma cruzi [1], the outcome was inactive.

Consider `O=C(Cn1ccnc1/N=N/c1ccc([N+](=O)[O-])cc1)NC1CCCCC1`, for which the result in the series on Trypanosoma cruzi [1] was inactive.

With `O=C(Cn1ccnc1/N=N/c1ccc(Cl)cc1)N1CCCCC1`, the outcome in the series on Trypanosoma cruzi [1] was inactive.

`O=C(Cn1ccnc1[N+](=O)[O-])NCc1ccccc1` [BENZNIDAZOLE]: the Time in the series with Trypanosoma cruzi [2] stood at 3 days. In addition, the outcome in the series with Trypanosoma cruzi [3], in the series with Trypanosoma cruzi [4], in the series with Trypanosoma cruzi [6], in the series with Trypanosoma cruzi [7] and with Trypanosoma cruzi [9] was Active. For the same compound, the survival at 100 mg/kg in the series with Trypanosoma cruzi [5] was 100%. Besides, the Activity in the series with Trypanosoma cruzi [8] is 25 ×10⁶ /ml.

Take `O=C(Cn1ccnc1/N=N/c1ccc([N+](=O)[O-])cc1)N1CCCCC1`: the result with Trypanosoma cruzi [10], in the series on Trypanosoma cruzi [3] and with Trypanosoma cruzi [4] was Active. Also, the values for the Time in the series with Trypanosoma cruzi [2] and in the series with Trypanosoma cruzi [7] were 4 days and 9 to 12 days, respectively. In the series on Trypanosoma cruzi [11], the IC50 was 645 µM. Also, the survival at 100 mg/kg in the series with Trypanosoma cruzi [5] stood at 67%. Besides, in series [12], the CC50 at 24 h amounted to 206 µM. Moreover, the Activity with Trypanosoma cruzi [6] was 5 - 6 ×10⁶ /ml; in the series with Trypanosoma cruzi [8], 20 ×10⁶ /ml; in the series on Trypanosoma cruzi [9] (setting [13]), 71%.

With `O=C(Cn1ccnc1/N=N/c1ccc(C(F)(F)F)cc1)N1CCCC1`, the outcome in the series with Trypanosoma cruzi [1] was inactive.

Turning to `NC(CCCCNC(=O)Cn1ccnc1/N=N/c1ccc([N+](=O)[O-])cc1)C(=O)O` (configuration not stated), in the series on Trypanosoma cruzi [1], the outcome was inactive.

On to `COc1ccc(/N=N/c2nccn2CC(=O)N2CCOCC2)c([N+](=O)[O-])c1`, for which the outcome with Trypanosoma cruzi [1] was inactive.

As to `O=C(Cn1ccnc1/N=N/c1ccc(Cl)c(Cl)c1)N1CCCC1`, in the series with Trypanosoma cruzi [1], the result was inactive.

Take `O=C(Cn1ccnc1/N=N/c1ccc([N+](=O)[O-])cc1)N1CCOCC1`: in the series on Trypanosoma cruzi [1], the outcome was inactive.

`O=C(Cn1ccnc1/N=N/c1ccc(C(F)(F)F)cc1)N1CCCCC1`: the result with Trypanosoma cruzi [10], in the series on Trypanosoma cruzi [3] and with Trypanosoma cruzi [4] was Active. For the same compound, in the series with Trypanosoma cruzi [11], half-maximal inhibition (IC50) was put at 1080 µM. The survival at 100 mg/kg with Trypanosoma cruzi [5] was determined as 67%. Moreover, the CC50 at 24 h in series [12] stood at 415 µM. Also, the Activity in the series with Trypanosoma cruzi [6] is 5 - 6 ×10⁶ /ml; in the series on Trypanosoma cruzi [9] (setting [13]), 60%. Further, in the series on Trypanosoma cruzi [7], the Time lay within 9 to 12 days.

On to `COc1ccc(/N=N/c2nccn2CC(=O)NC2CCCCC2)c([N+](=O)[O-])c1`, for which, in the series on Trypanosoma cruzi [1], the outcome was inactive.

Consider `O=C(Cn1ccnc1/N=N/c1ccc(C(F)(F)F)cc1)N1CCOCC1`, for which, in the series on Trypanosoma cruzi [1], the result was inactive.

`O=C(Cn1ccnc1/N=N/c1ccc([N+](=O)[O-])cc1)N1CCCC1`: the outcome in the series on Trypanosoma cruzi [1] was inactive.

In the case of `COc1ccc(/N=N/c2nccn2CC(=O)N2CCCCC2)c([N+](=O)[O-])c1`, the outcome in the series with Trypanosoma cruzi [1] was inactive.

Regarding `CN(C)c1ccc(C(=C2C=CC(=[N+](C)C)C=C2)c2ccc(N(C)C)cc2)cc1` [GENTIAN VIOLET], half-maximal inhibition in the series on Trypanosoma cruzi [11] (IC50) was put at 2.8 µM.

A word on the IC50: it is the concentration that gives 50% inhibition. What is called CC50 is the concentration giving 50% cytotoxicity.
